# Source: ChEMBL document CHEMBL1157578, “Design, synthesis, and biological evaluation of novel water-soluble triptolide derivatives: Antineoplastic activity against imatinib-resistant CML cells bearing T315I mutant Bcr-Abl” (Bioorg Med Chem, 2010)
# Calls of active or inactive are those of the source. The rule behind the calls is not given here.
# Tests used:
# KBM5 [1] = assay: Cytotoxicity against imatinib-resistant human KBM5 cells harboring Bcr-Abl T315I mutant at 0.001 to 17 uM after 72 hrs by MTS assay; format: functional, cell-based
# How it was run: (§1)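 KBM5 (wild-type p210 Bcr-Abl) or KBM5-T315I cells in IMDM + 10% heat-inactivated FCS. The T315I subline was kept in 1 µM imatinib, removed 2–3 days before assay. Cells incubated 72 h with increasing concentrations. Viability by MTS at 490 nm, as percent of control; IC50 from dose–response curves.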
# [2] = Cytotoxicity against imatinib-resistant human KBM5 cells harboring Bcr-Abl T315I mutant after 72 hrs by MTS assay; format: functional, cell-based; conditions: KBM5, 72 h; how it was run: as §1
# [3] = Cytotoxicity against human KBM5 cells harboring wild type Bcr-Abl after 72 hrs by MTS assay; format: functional, cell-based; conditions: KBM5, 72 h; how it was run: as §1
# KBM5 [4] = assay: Cytotoxicity against human KBM5 cells harboring wild type Bcr-Abl at 0.001 to 17 uM after 72 hrs by MTS assay; format: functional, cell-based; how it was run: as §1
# [5] = Aqueous solubility in water; format: physicochemical; conditions: buffer
# MEF = assay: Cytotoxicity against MEF after 72 hrs by MTS assay; format: cell-based; conditions: Mus musculus
# How it was run: (§2)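 MEF and NHFB fibroblasts cultured in DMEM + 10% FCS. Exposed to increasing concentrations for 72 h. Viability by MTS reagent, optical density at 490 nm.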
# [6] = Cytotoxicity against imatinib-resistant mouse 32D cells harboring Bcr-Abl T315I mutant after 72 hrs by MTS assay; format: functional, cell-based
# How it was run: (§3)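 32D myeloid cells stably expressing wild-type or T315I Bcr-Abl, maintained in RPMI 1640 + 10% FBS. Treated with increasing concentrations for 72 h. Viability by MTS, optical density at 490 nm.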
# [7] = Cytotoxicity against mouse 32D cells harboring wild type Bcr-Abl after 72 hrs by MTS assay; format: functional, cell-based; how it was run: as §3
# [8] = Cytotoxicity against NHFB after 72 hrs by MTS assay; set-up: species or system Homo sapiens; how it was run: as §2
# KBM5 [9] = assay: Induction of apoptosis in human KBM5 cells harboring wild type Bcr-Abl assessed as PARP cleavage at 50 to 100 uM after 18 hrs by Western blot analysis; format: functional, cell-based
# [10] = Downregulation of Bcr-Abl protein level in mouse 32D cells harboring wild type Bcr-Abl after 18 hrs by Western blot analysis; format: functional, cell-based
# How it was run: (§4)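 Cells exposed for 18 h at the indicated concentrations. Whole-cell lysates made in RIPA buffer with phosphatase and protease inhibitors. Western blot for Bcr-Abl (c-Abl C-19), phospho-c-Abl Y245, phospho-RNA polymerase II, PARP, and actin as loading control.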
# KBM5 [11] = assay: Inhibition of RNA polymerase 2 in human KBM5 cells harboring wild type Bcr-Abl assessed as decrease in polymerase 2 phosphorylation after 18 hrs by Western blot analysis; format: cell-based; how it was run: as §4
# [12] = Downregulation of Bcr-Abl protein level in mouse 32D cells harboring Bcr-Abl T315I mutant after 18 hrs by Western blot analysis; format: functional, cell-based; how it was run: as §4
# HeLa = assay: Inhibition of RNA polymerase 2 in human HeLa cells assessed as decrease in polymerase 2 phosphorylation at 50 to 100 nM after 18 hrs by Western blot analysis; format: cell-based
# DU-145 = assay: Inhibition of RNA polymerase 2 in human DU145 cells assessed as decrease in polymerase 2 phosphorylation at 50 to 100 nM after 18 hrs by Western blot analysis; format: cell-based
# [13] = Downregulation of Bcr-Abl mRNA level in human KBM5 cells harboring wild type Bcr-Abl at 50 to 100 nM after 18 hrs by semi-quantitative RT-PCR analysis; format: functional, cell-based
# How it was run: (§5)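 KBM5 and KBM5-T315I cells exposed to 50 or 100 nM, or control medium, for 18 h. Bcr-Abl and GAPDH mRNA measured by semi-quantitative RT-PCR; products run on 1% agarose and stained with ethidium bromide.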
# [14] = Downregulation of Bcr-Abl protein level in human KBM5 cells harboring Bcr-Abl T315I mutant after 18 hrs by Western blot analysis; format: functional, cell-based; how it was run: as §4
# KBM5 [15] = assay: Inhibition of RNA polymerase 2 in human KBM5 cells harboring Bcr-Abl T315I mutant assessed as decrease in polymerase 2 phosphorylation after 18 hrs by Western blot analysis; format: cell-based; how it was run: as §4
# KBM5 [16] = assay: Induction of apoptosis in human KBM5 cells harboring Bcr-Abl T315I mutant assessed as PARP cleavage at 50 to 100 uM after 18 hrs by Western blot analysis; format: functional, cell-based
# HCT-116 = assay: Inhibition of RNA polymerase 2 in human HCT116 cells assessed as decrease in polymerase 2 phosphorylation at 50 to 100 nM after 18 hrs by Western blot analysis; format: cell-based
# [17] = Downregulation of Bcr-Abl mRNA level in human KBM5 cells harboring Bcr-Abl T315I mutant at 50 to 100 nM after 18 hrs by semi-quantitative RT-PCR analysis; format: functional, cell-based; how it was run: as §5
# [18] = Downregulation of Bcr-Abl protein level in human KBM5 cells harboring wild type Bcr-Abl after 18 hrs by Western blot analysis; format: functional, cell-based; how it was run: as §4
SMILES,Activity (KBM5 [1]),IC50 [2] [nM],IC50 [3] [nM],Activity (KBM5 [4]),solubility [5],further results
COC(=O)[C@H](C)NCC(=O)O[C@@H]1[C@@]2(C(C)C)O[C@H]2[C@@H]2O[C@@]23[C@H]2CCC4=C(COC4=O)[C@@H]2C[C@@H]2O[C@]213,Active,14.2,18.6,Active,Soluble,–
CC(C)[C@]12O[C@H]1[C@@H]1O[C@@]13[C@H]1CCC4=C(COC4=O)[C@@H]1C[C@@H]1O[C@@]13[C@@H]2OC(=O)CCl,Active,–,–,Active,–,–
CNCC(=O)O[C@@H]1[C@@]2(C(C)C)O[C@H]2[C@@H]2O[C@@]23[C@H]2CCC4=C(COC4=O)[C@@H]2C[C@@H]2O[C@]213,Active,308,348,Active,Soluble,–
CC(C)[C@]12O[C@H]1[C@@H]1O[C@@]13[C@H]1CCC4=C(COC4=O)[C@@H]1C[C@@H]1O[C@@]13[C@@H]2OC(=O)CNc1ccc(Cl)cc1,inactive,734,5020,inactive,–,–
CC(C)[C@]12O[C@H]1[C@@H]1O[C@@]13[C@H]1CCC4=C(COC4=O)[C@@H]1C[C@@H]1O[C@@]13[C@@H]2OC(=O)CNCCN,Active,950,774,Active,Soluble,–
CC(C)[C@]12O[C@H]1[C@@H]1O[C@@]13[C@H]1CCC4=C(COC4=O)[C@@H]1C[C@@H]1O[C@@]13[C@@H]2OC(=O)CN1CCNCC1,Active,548,496,Active,Soluble,–
CC(C)[C@]12O[C@H]1[C@@H]1O[C@@]13[C@H]1CCC4=C(COC4=O)[C@@H]1C[C@@H]1O[C@@]13[C@@H]2OC(=O)CN,–,11.7,19.2,–,–,IC50 (MEF): 11100 nM; IC50 [6]: 44 nM; IC50 [7]: 50 nM; IC50 [8]: 11400 nM
CCCCCCCCCCCCNCC(=O)O[C@@H]1[C@@]2(C(C)C)O[C@H]2[C@@H]2O[C@@]23[C@H]2CCC4=C(COC4=O)[C@@H]2C[C@@H]2O[C@]213,inactive,1040,5420,inactive,–,–
CC(C)[C@]12O[C@H]1[C@@H]1O[C@]13[C@]1(O[C@H]1C[C@H]1C4=C(CC[C@@]13C)C(=O)OC4)[C@@H]2O [TRIPTOLIDE],Active,8.3,10.3,Active,Insoluble,IC50 (MEF): 9200 nM; IC50 [6]: 34 nM; IC50 [7]: 32 nM; IC50 [8]: 8800 nM
CC(C)[C@]12O[C@H]1[C@@H]1O[C@@]13[C@H]1CCC4=C(COC4=O)[C@@H]1C[C@@H]1O[C@@]13[C@@H]2OC(=O)CN(CCO)CCO,inactive,1550,2800,inactive,–,–
CC(C)[C@]12O[C@H]1[C@@H]1O[C@@]13[C@H]1CCC4=C(COC4=O)[C@@H]1C[C@@H]1O[C@@]13[C@@H]2OC(=O)CNCCO,Active,19.7,18.2,Active,Soluble,Activity (KBM5 [9]): Active; Activity [10]: Dose-dependent effect; inhibition (KBM5 [11]): Dose-dependent effect; Activity [12]: Dose-dependent effect; inhibition (HeLa): Active; inhibition (DU-145): Active; Activity [13]: Active; IC50 (MEF): 10400 nM; Activity [14]: Dose-dependent effect; IC50 [6]: 74 nM; inhibition (KBM5 [15]): Dose-dependent effect; Activity (KBM5 [16]): Active; IC50 [7]: 61 nM; inhibition (HCT-116): Active; Activity [17]: Active; Activity [18]: Dose-dependent effect; IC50 [8]: 10000 nM
CC(C)[C@]12O[C@H]1[C@@H]1O[C@@]13[C@H]1CCC4=C(COC4=O)[C@@H]1C[C@@H]1O[C@@]13[C@@H]2OC(=O)CNc1nccc(-c2cccnc2)n1,Active,214,297,Active,Soluble,–
CCN(CC)CC(=O)O[C@@H]1[C@@]2(C(C)C)O[C@H]2[C@@H]2O[C@@]23[C@H]2CCC4=C(COC4=O)[C@@H]2C[C@@H]2O[C@]213,Active,–,78,Active,Soluble,–
